Compound activity from PubChem BioAssay.
Most compounds without a hit are left out; they make up all but 1.9% or so of the library.
GRK2 aptamer HTS: compounds blocking aptamer binding on GRK2 – biochemical, human GRK2, bead flow cytometry, HTS, primary screen. FAM-aptamer displacement from GRK2. Beta-adrenergic receptor kinase 1 (Homo sapiens), P25098. AID 488847, 2010. actives 0.59% (n = 330,000). inhibition of aptamer binding, % at 10 µM;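 active means inhibition of aptamer binding above 40%, roughly 3 SD of noise, on plates passing a quality check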;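 further: median bead fluorescence of bound FAM aptamer so fluorescent compounds give negative values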
Target sequence (P25098 whole entry, looked up): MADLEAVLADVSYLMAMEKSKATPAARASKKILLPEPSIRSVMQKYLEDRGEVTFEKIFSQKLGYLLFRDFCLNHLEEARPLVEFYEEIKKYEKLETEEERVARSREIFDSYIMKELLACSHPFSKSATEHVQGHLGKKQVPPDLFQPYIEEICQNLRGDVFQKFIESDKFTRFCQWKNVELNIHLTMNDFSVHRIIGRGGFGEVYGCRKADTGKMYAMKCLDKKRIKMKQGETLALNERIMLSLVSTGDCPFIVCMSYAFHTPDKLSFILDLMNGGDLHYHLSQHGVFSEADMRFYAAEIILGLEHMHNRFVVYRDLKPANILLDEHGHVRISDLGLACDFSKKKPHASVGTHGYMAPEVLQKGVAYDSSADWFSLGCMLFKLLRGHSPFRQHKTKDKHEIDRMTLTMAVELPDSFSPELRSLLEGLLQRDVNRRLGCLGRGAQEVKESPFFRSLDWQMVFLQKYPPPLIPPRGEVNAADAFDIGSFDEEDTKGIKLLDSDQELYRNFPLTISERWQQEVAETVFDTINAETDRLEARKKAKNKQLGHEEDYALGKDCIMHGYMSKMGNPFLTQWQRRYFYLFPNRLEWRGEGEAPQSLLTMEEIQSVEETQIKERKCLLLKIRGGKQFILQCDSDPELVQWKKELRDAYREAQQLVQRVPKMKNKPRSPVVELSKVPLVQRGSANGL
SR-BI DiI inh: inhibitors of SR-BI mediated HDL lipid uptake, primary screen, ldlA[mSR-BI] cells, fluorescence, single point; Scavenger receptor class B member 1 (Mus musculus), Q61009; ldlA[mSR-BI] CHO cells, DiI-HDL uptake fluorescence, 3 h; inhibition, % at 12.5 µM; actives 0.96% (n = 320,000); AID 488896, 2010;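 active means mean replicate inhibition of at least 70% and a set share of replicates each scoring 70 or more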;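 further: 0% = median of neutral control wells and 100% = median of positive control wells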
SR-BI DiI-HDL act: activators of SR-BI mediated DiI-HDL uptake, primary screen, ldlA[mSR-BI] CHO cells, DiI fluorescence; AID 504775, 2011; actives 0.096% (n = 320,000); 3 h; 100 = double the neutral-control signal; activation, % at 12.5 µM;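 active means mean replicate activation of at least 60% and every replicate at or above 60%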;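 further: 0% = median plate neutral-control signal and 100% = twice that signal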
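Material: SR-BI-overexpressing, LDLR-lacking CHO cells | Dosing: Single compound concentration, delivered by pin transfer | Probe or stimulus: Labelled HDL, 10 µg/mL | Signal: Bottom-read cell fluorescence after medium removal, ex 550/em 595 nm | Schedule: 3 h, 37 °C | Evaluation: HDL uptake via cellular fluorescence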
Rin1-Abl PPI inh: inhibitors of Rin1-Abl protein binding, primary screen, biochemical, TR-FRET; inhibition, % at 7.35 µM; AID 588664, 2011; Tyrosine-protein kinase ABL1 (Homo sapiens) + Ras and Rab interactor 1 (Homo sapiens), …; actives 0.4% (n = 360,000); in the data active means inhibition above about 5%, passing the limit was not always enough
Rin1 Abl conf: Rin1-Abl binding inhibitor retest, confirmation, biochemical, TR-FRET; inhibition, % at 7.35 µM; purified proteins; shares compounds with Rin1-Abl PPI inh; actives 49% (n = 1,300)
GFP quench-1: GFP fluorescence inhibitors and quenchers, artefact control for Rin1-Abl interaction inhibitor project, biochemical | shares compounds with Rin1-Abl PPI inh | inhibitors/quenchers counterscreen | inhibition, % at 6.75 µM | actives 8.5% (n = 1,300) | AID 602125, 2011;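 further: ABL1-eGFP fusion protein alone without its partner RIN1-SBP; 0% = protein with vehicle and 100% = wells lacking protein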
GFP quench DR: GFP fluorescence inhibitors and quenchers, dose response, artefact control for Rin1-Abl interaction inhibitor project, biochemical | IC50, µM | AID 602182, 2012 | shares compounds with Rin1-Abl PPI inh | 230 tested, under 10 active | GFP fluorescence interference/quenching counterscreen; call rule not given here;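 further: ABL1-eGFP fusion protein alone without its RIN1 binding partner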
GFP quench-2: GFP fluorescence inhibitors and quenchers, late-stage follow-up, artefact control for Rin1-Abl interaction inhibitor project, biochemical, dose response; shares compounds with Rin1-Abl PPI inh; GFP fluorescence quenching counterscreen; IC50, µM; 25 tested, under 10 active; AID 602397, 2012; call rule not given here
An asterisk follows results filed as active; x = no result given. Unless noted, no stated cut-off is given here; in the data, active means inhibition above about 6.5%; inactive means the rest.

SMILES	GRK2 aptamer HTS	SR-BI DiI inh	SR-BI DiI-HDL act	Rin1-Abl PPI inh	Rin1 Abl conf	GFP quench-1	others
CCOC(=O)c1ccc(NC(=O)COc2ccccc2CNC2CCCC2)cc1	0	15	-15	31*	34*	0	GFP quench DR=>68
CC1(C(=O)NS(=O)(=O)c2ccc(C#N)cc2)CCN1C(=O)Cc1ccc(-c2ccccc2)cc1 (stereo not drawn)	x	x	x	1	x	x
CC(=O)c1ccc(N2CCN(C(=O)c3ccc(S(=O)(=O)NCc4ccco4)cc3)CC2)cc1	0	48	-48	0	x	x
Cc1cc(N/N=C/c2ccc(O)cc2O)nc(-n2nc(C)cc2C)n1	0	94*	-94	12*	10*	-1
CC(=O)C1=C(C)OC2(O)c3ccccc3C(=O)C12O (stereo not drawn)	0	x	x	18*	18*	-1	GFP quench DR=>68
CC1=NN(c2ccccc2)C(=O)/C1=C\c1ccc(Oc2ccc([N+](=O)[O-])cc2[N+](=O)[O-])cc1	3	14	-14	7.4*	1	0
Cc1nn2c(-c3ccco3)nnc2c2ccccc12	0	5	-5	10*	14*	-3
COc1ccc(-c2csc(NC(=O)/C(N=Nc3ccccc3)=C(\C)O)n2)cc1	0	x	x	x	x	x
Cc1ccc(-c2cc(C(=O)NCc3cccs3)no2)cc1	1	11	-11	-2	x	x
Cc1noc(C)c1S(=O)(=O)NC(=O)C1(C)CCN1C(=O)Cc1ccc(-c2ccccc2)cc1 (stereo not drawn)	x	x	x	-4	x	x
CC(C)CCNC1=CC(=O)CC(c2ccccc2)C1 (stereo not drawn)	1	-11	11	-2	x	x
Cn1c(=O)c2c(nc(-n3ccnc3)n2Cc2ccc(Cl)cc2Cl)n(C)c1=O	0	-1	1	72*	68*	0	GFP quench DR=>68;GFP quench-2=>68
CC(C)CNC(=O)C1(C)CCCN1C(=O)c1cccnc1 (stereo not drawn)	x	x	x	-1	x	x
O=S(=O)(c1ccccc1)n1cc(-c2cccc3nccn23)c2ccccc21	x	x	x	-6	x	x
COC(=O)c1ccc(COC(=O)C2CCN(S(=O)(=O)c3ccc(C)c(C)c3)CC2)o1	0	-17	17	16*	31*	-2	GFP quench DR=>68
COc1cccc(C2(O)CCN(C(=O)c3cccs3)CC2)c1	0	-4	4	6.7*	1	0
O=C1[C@@H](Oc2ccccc2)[C@@H](c2ccccc2)N1c1cccnc1	x	2	-2	13*	10*	-1
O=C(CCO)c1ccc(O)cc1	11	-6	6	29*	33*	7	GFP quench DR=>67
COc1ccccc1NC(=O)N(C)C[C@H]1Oc2ncc(Br)cc2C(=O)N([C@H](C)CO)C[C@H]1C	x	x	x	2	x	x
COc1ccccc1CNc1nc(NCc2ccccc2OC)c2sccc2n1	x	x	x	-2	x	x
c1ccc(-c2onc(-c3ccco3)c2-c2ccc3[nH]ccc3c2)cc1	0	3	-3	3	x	x
C[C@@H]1CN([C@H](C)CO)C(=O)CCCn2nncc2CO[C@H]1CN(C)Cc1ccc(O)cc1	x	x	x	-2	x	x
COC(=O)Nc1nc(-c2ccc(F)cc2)c(C)s1	0	45	-45	5.2*	-2	0
CC1(Cc2ccc(OC(F)(F)F)cc2)C(=O)Nc2ccc(OC(F)(F)F)cc21 (stereo not drawn)	x	x	x	7.4*	-2	-1
Cc1ccc(C(=O)NC(C)c2ccc(-n3ccnc3)cc2)cc1S(=O)(=O)N1CCOCC1 (stereo not drawn)	0	17	-17	11*	16*	0
SMILES	GRK2 aptamer HTS	SR-BI DiI inh	SR-BI DiI-HDL act	Rin1-Abl PPI inh	Rin1 Abl conf	GFP quench-1	others
CC(C)NC(=O)N(C)C[C@H]1Oc2ncc(Br)cc2C(=O)N([C@H](C)CO)C[C@@H]1C	x	x	x	-3	x	x
COC(=O)c1ccc(CSc2nnc(CNC(=O)c3ccccc3F)o2)o1	0	20	-20	8.5*	11*	1
CN(Cc1ccc(Cl)cc1)C(=O)c1[nH]c(C(F)(F)F)nc1-c1ccccc1	x	x	x	1	x	x
O=C(CCc1ccc(S(=O)(=O)N2CCOCC2)cc1)N/N=C/c1ccc(O)c(O)c1O	6	x	x	13*	11*	9.4*
Cn1c(=O)c2c(nc(-n3ccnc3)n2Cc2ccccc2)n(C)c1=O	1	-42	42	15*	13*	1
Cc1nc2ccccc2n1S(=O)(=O)c1cc(C(=O)O)ccc1Cl	0	x	x	8.3*	-3	0
O=C(NCC(O)c1nc2ccccc2[nH]1)c1cc([N+](=O)[O-])ccc1F (stereo not drawn)	x	x	x	-2	x	x
Fc1cccc(Cc2c(-c3ccc(Cl)cc3)nc3ccc(Br)cn23)c1	x	x	x	-46	x	x
COc1ccc(-c2cc(C(=O)N(C)Cc3cccc(OC)c3OC)c3ccccc3n2)cc1OC	0	23	-23	-1	x	x
S=C(NCCN1CCCCC1)Nc1ccccc1	0	-33	33	9.0*	0	-2
CCOc1cc(NC(=O)C2CC2)c(OCC)cc1NC(=O)c1cc(OC)c(OC)c(OC)c1	1	23	-23	0	x	x
COC(=O)c1ccc(CSc2nnc(CNC(=O)COc3ccc(Cl)cc3)o2)o1	0	-6	6	17*	19*	0	GFP quench DR=>68
COc1ccc(S(=O)(=O)NC(C)C(=O)NCc2cccnc2)cc1OC (stereo not drawn)	0	x	x	8.4*	1	1
CCOC(CCn1c(SCC(=O)Nc2cc(C)on2)nc2ccccc2c1=O)OCC	0	-22	22	9.4*	-2	1
CC(C)c1c(O)nc(SCc2ccccc2)[nH]c1=O	3	-24	24	2	x	x
COc1ccc(C(NC(C)=O)c2cc(Cl)c3cccnc3c2O)cc1 (stereo not drawn)	5	-7	7	8.2*	7.0*	1
